In publication PMC4827872 (Chemical research in toxicology, 2015):
Read-outs that look alike come from different tables or passages of the source.

What was measured:
[1] = target: T1, DIO2 (Homo sapiens, UniProt Q92813); assay: DIO2 activity in H4 glioma cells exposed to PBDEs/OH-BDEs; type: cell-based; conditions: for Significant DIO2 Effects in H4 Cells (%Ctrl): at the lowest dose that significantly decreased DIO2 activity
T1 sequence (Q92813 1-273): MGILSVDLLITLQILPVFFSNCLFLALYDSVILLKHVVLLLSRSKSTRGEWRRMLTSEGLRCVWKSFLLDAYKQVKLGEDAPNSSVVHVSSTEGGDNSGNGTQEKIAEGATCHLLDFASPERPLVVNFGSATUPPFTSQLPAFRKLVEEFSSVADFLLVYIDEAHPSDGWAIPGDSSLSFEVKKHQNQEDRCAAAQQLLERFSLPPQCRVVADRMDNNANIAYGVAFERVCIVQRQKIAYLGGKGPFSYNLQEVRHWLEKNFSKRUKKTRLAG

[2] = test system: DIO2 mRNA; assay: DIO2 mRNA expression; type: cell-based, human; conditions: 6 h; for DIO2 mRNA expression level vs control: 3 doses
[3] = test system: cultured cells; assay: Cell viability; type: cell-based; conditions: for significant effects on viability: any doses less than 7.5 µM, 24 h; for decrease in viability: 5 µM, 24 h exposure
[4] = test system: cultured cells; assay: Cell membrane damage; type: cell-based; conditions: 24 h; for significant effects on membrane damage: any doses less than 7.5 µM; for membrane damage vs control: doses less than 50 µM
In short: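 Cells in 96-well plates, switched to serum-free A-DMEM with 30 nM selenium 24 h beforehand, then exposed 24 h to test compound added from 1,000× DMSO stocks (final DMSO 0.1%). Membrane damage was read as glucose-6-phosphate dehydrogenase activity released into the medium. Values were normalized to well DNA content and to DMSO vehicle controls.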

[5] = human serum, cited from earlier work
[6] = target: T1, DIO2; assay: In vitro DIO2 kinetics and inhibition in microsomal preparations of H4 cells; type: biochemical; conditions: for concentrations at which DIO2 activity was inhibited: 2 nM T4
[7] = calculated assuming serum lipid 6.36 mg mL−1, ref 5
[8] = calculated assuming serum lipid 6.36 mg mL−1, ref 43
[9] = calculated assuming serum lipid 6.36 mg mL−1, ref 52
[10] = H4 glioma cells, doses of approximately 1–5 µM (abstract)
[11] = geometric mean or median, ref 53
[12] = H4 cells, 5,000 nM, 6 h exposure
[13] = calculated assuming serum lipid 6.36 mg mL−1, ref 53
[14] = calculated assuming serum lipid 6.36 mg mL−1, ref 36

SMILES: Brc1ccc(Oc2ccc(Br)cc2Br)c(Br)c1 [BDE-47]
- effect on DIO2 activity ([1]; H4 cells, any of the exposure concentrations, 6 h exposure): did not significantly alter
- Significant DIO2 Effects in H4 Cells (%Ctrl) [1]: None
- DIO2 mRNA expression level vs control ([2]; H4 cells): not significantly different from control
- significant effects on viability [3]: not detected
- significant effects on membrane damage [4]: not detected
- Average Serum Concentration [5, 7]: 0.305 nM
- Maximum Serum Concentration [5, 7]: 4.58 nM
- Average Serum Concentration [5, 8]: 1.01 nM
- Maximum Serum Concentration [5, 8]: 1.94 nM
- Average Serum Concentration [5, 9]: 1.02 nM
- Maximum Serum Concentration [5, 9]: 60.7 nM
- Average Serum Concentration ([5]; geometric mean or median, ref 5): 23.3 ng/g lipid
- Average Serum Concentration ([5]; geometric mean or median, ref 43): 77 ng/g lipid
- Average Serum Concentration ([5]; geometric mean or median, ref 52): 77.8 ng/g lipid
- Maximum Serum Concentration ([5]; ref 5): 350 ng/g lipid
- Maximum Serum Concentration ([5]; ref 43): 148 ng/g lipid
- Maximum Serum Concentration ([5]; ref 52): 4,640 ng/g lipid

SMILES: Oc1cc(Oc2cc(Br)c(Br)cc2Br)c(Br)cc1Br [5’-OH-BDE-99]
- inhibition at 1 µM ([1]; 6 h, read-out: decrease in DIO2 activity, H4 cells, 1,000 nM, 6 h exposure): 57.4 ± 1.2%
- inhibition at 5 µM ([1]; 6 h, read-out: decrease in DIO2 activity, H4 cells, 5,000 nM, 6 h exposure): 63.6 ± 2%
- inhibition at 1 µM ([1]; 12 h, read-out: decrease in DIO2 activity, H4 cells, 1,000 nM, 12 h exposure): 55.7 ± 5.4%
- lowest dose that significantly decreased DIO2 activity ([1]; H4 cells): ~1,000 nM
- decrease in DIO2 activity with MG132 coexposure ([1]; H4 cells, 500 nM, 6 h, plus 10 µM MG132, relative to MG132 control): 37.0 ± 2.6%
- decrease in DIO2 activity [1, 10]: 45–80%
- Significant DIO2 Effects in H4 Cells (%Ctrl) [1]: 57.4%
- IC50 [6]: 16.6 ± 1.1 µM
- Ki [6]: 7.11 µM
- concentrations at which DIO2 activity was inhibited ([6]; H4 microsomes): > 1 µM
- Vmax of DIO2 with inhibitor added ([6]; H4 microsomes, 15 µM 5’-OH-BDE-99 added): 47.2 ± 8.0 fmol min^−1 mg protein^−1
- mrna remaining at 5 µM ([2]; Homo sapiens, read-out: DIO2 mRNA expression ratio relative to the control value of 1.0): 64 ± 12%
- significant effects on viability [3]: not detected
- significant effects on membrane damage [4]: not detected
- Average Serum Concentration [5, 11]: 22 ng/g lipid

SMILES: Oc1c(Br)ccc(Oc2ccc(Br)cc2Br)c1Br [3-OH-BDE-47]
- lowest dose that significantly decreased DIO2 activity ([1]; H4 cells): ~1,000 nM
- decrease in DIO2 activity ([1]; H4 cells, 1,000 nM, 1 h exposure): 71.1 ± 13.7%
- decrease in DIO2 activity ([1]; H4 cells, 1,000 nM, 6 h exposure): 52.1 ± 8.5%
- decrease in DIO2 activity ([1]; H4 cells, 1,000 nM, 12 h exposure): not significantly different from control
- decrease in DIO2 activity [1, 12]: 68.2 ± 13.9%
- decrease in DIO2 activity [1, 10]: 45–80%
- Significant DIO2 Effects in H4 Cells (%Ctrl) [1]: 71.1%
- concentrations at which DIO2 activity was inhibited ([6]; H4 microsomes): > 1 µM
- Ki ([6]; read-out: Ki for DIO2, calculated from IC50, measured T4 concentration and Km): 1.6 µM
- DIO2 mRNA expression level vs control ([2]; H4 cells): not significantly different from control
- decrease in viability [3]: 31.7 ± 7.8%
- membrane damage vs control [4]: not significantly different from control
- Average Serum Concentration [5, 13]: 0.020 nM
- Average Serum Concentration [5, 11]: 1.6 ng/g lipid

SMILES: Oc1cc(Br)cc(Br)c1Oc1ccc(Br)cc1Br [6-OH-BDE-47]
- lowest dose that significantly decreased DIO2 activity ([1]; H4 cells): 5,000 nM
- decrease in DIO2 activity [1, 12]: 57.1 ± 11.4%
- decrease in DIO2 activity [1, 10]: 45–80%
- Significant DIO2 Effects in H4 Cells (%Ctrl) [1]: 57.1%
- DIO2 mRNA expression ratio relative to the control value of 1.0 ([2]; H4 cells, 5,000 nM, normalized to RPL13A): 0.59 ± 0.08
- decrease in viability [3]: 32.0 ± 8.2%
- membrane damage vs control [4]: not significantly different from control
- Average Serum Concentration [5, 14]: 0.0022 nM
- Maximum Serum Concentration [5, 14]: 0.137 nM
- Average Serum Concentration [5, 13]: 0.13 nM
- Average Serum Concentration ([5]; geometric mean or median, ref 36): 0.17 ng/g lipid
- Average Serum Concentration [5, 11]: 9.9 ng/g lipid
- Average Serum Concentration ([5]; geometric mean or median, ref 54): 0.0131 nM
- Maximum Serum Concentration ([5]; ref 36): 10.8 ng/g lipid
- Maximum Serum Concentration ([5]; ref 54): 0.336 nM
